According to ChEMBL document CHEMBL1122425, “Synthesis and some pharmacological properties of [4-threonine,7-sarcosine]oxytocin, a peptide with high oxytocic potency, and of [4-threonine,7-N-methylalanine]oxytocin” (1983):

Columns and labels:
[1] = species on record: Rattus norvegicus; test: In vitro for uterotonic activity in the presence of Mg2+ ion by Munsick method; format: functional
Method in brief: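 Isolated uterus bath contains 0.5 mM Mg2+.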

[2] = test system: Rattus norvegicus; test: Evaluation of antidiuretic activity against ethanol-anesthetized rats; format: functional, Urine
Method in brief: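 Rats water-loaded before assay, under ethanol anesthesia.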

[3] = species on record: Rattus norvegicus; test: Evaluation of milk ejecting activity; format: functional
[4] = species on record: Rattus norvegicus; test: In vitro for uterotonic activity in the absence of Mg2+ ion by Munsick method; format: functional
[5] = Ratio of Oxytocin to Pressor activity; format: functional
[6] = species on record: Rattus norvegicus; test: Evaluation of vasopressor activity; format: functional
[7] = Ratio of Oxytocin to Antidiuretic activity; format: functional, Urine

SMILES: CC[C@H](C)[C@@H]1NC(=O)[C@H](Cc2ccc(O)cc2)NC(=O)[C@@H](N)CSSC[C@@H](C(=O)N2CCC[C@H]2C(=O)N[C@@H](CC(C)C)C(=O)NCC(N)=O)NC(=O)[C@H](CC(N)=O)NC(=O)[C@H](CCC(N)=O)NC1=O [OXYTOCIN]
- Activity [1]: 486 U mg-1
- Activity [2]: 4 U mg-1
- Activity [3]: 474 U mg-1
- Activity [4]: 520 U mg-1
- Ratio [5]: 120

SMILES: CC[C@H](C)[C@@H]1NC(=O)[C@@H](Cc2ccc(O)cc2)NC(=O)[C@H](N)CSSC[C@@H](C(=O)N(C)CC(=O)N[C@@H](CC(C)C)C(=O)NCC(N)=O)NC(=O)[C@H](CC(N)=O)NC(=O)[C@@H](CCC(N)=O)NC1=O
- Ratio [5]: > 1310

SMILES: CC[C@H](C)[C@@H]1NC(=O)[C@H](Cc2ccc(O)cc2)NC(=O)[C@@H](N)CSSC[C@@H](C(=O)N(C)[C@@H](C)C(=O)N[C@@H](CC(C)C)C(=O)NCC(N)=O)NC(=O)[C@H](CC(N)=O)NC(=O)[C@H]([C@@H](C)O)NC1=O
- Activity [1]: 219 U mg-1
- Activity [2]: 0.047 U mg-1
- Activity [6]: <0.6 U mg-1
- Activity [3]: 243 U mg-1
- Activity [4]: 115 U mg-1
- Ratio [7]: 2450

SMILES: CC[C@H](C)[C@@H]1NC(=O)[C@@H](Cc2ccc(O)cc2)NC(=O)[C@H](N)CSSC[C@@H](C(=O)N(C)[C@H](C)C(=O)N[C@@H](CC(C)C)C(=O)NCC(N)=O)NC(=O)[C@H](CC(N)=O)NC(=O)[C@@H](CCC(N)=O)NC1=O
- Ratio [5]: > 177

SMILES: CC[C@H](C)[C@@H]1NC(=O)[C@H](Cc2ccc(O)cc2)NC(=O)[C@@H](N)CSSC[C@@H](C(=O)N(C)CC(=O)N[C@@H](CC(C)C)C(=O)NCC(N)=O)NC(=O)[C@H](CC(N)=O)NC(=O)[C@H](CCC(N)=O)NC1=O
- Activity [1]: 609 U mg-1
- Activity [2]: 0.18 U mg-1
- Activity [6]: <0.35 U mg-1
- Activity [3]: 564 U mg-1
- Activity [4]: 459 U mg-1
- Ratio [7]: 2550

SMILES: CC[C@H](C)[C@@H]1NC(=O)[C@H](Cc2ccc(O)cc2)NC(=O)[C@@H](N)CSSC[C@@H](C(=O)N(C)CC(=O)N[C@@H](CC(C)C)C(=O)NCC(N)=O)NC(=O)[C@H](CC(N)=O)NC(=O)[C@H]([C@@H](C)O)NC1=O
- Activity [1]: 1561 U mg-1
- Activity [2]: 0.037 U mg-1
- Activity [6]: <0.5 U mg-1
- Activity [3]: 731 U mg-1
- Activity [4]: 1173 U mg-1
- Ratio [7]: 31700

SMILES: CC[C@H](C)[C@@H]1NC(=O)[C@@H](Cc2ccc(O)cc2)NC(=O)[C@H](N)CSSC[C@@H](C(=O)N(C)CC(=O)N[C@@H](CC(C)C)C(=O)NCC(N)=O)NC(=O)[C@H](CC(N)=O)NC(=O)[C@@H]([C@H](C)O)NC1=O
- Ratio [5]: > 2350

SMILES: CC[C@H](C)[C@@H]1NC(=O)[C@@H](Cc2ccc(O)cc2)NC(=O)[C@H](N)CSSC[C@@H](C(=O)N(C)[C@H](C)C(=O)N[C@@H](CC(C)C)C(=O)NCC(N)=O)NC(=O)[C@H](CC(N)=O)NC(=O)[C@@H]([C@H](C)O)NC1=O
- Ratio [5]: > 192

SMILES: CC[C@H](C)[C@@H]1NC(=O)[C@H](Cc2ccc(O)cc2)NC(=O)[C@@H](N)CSSC[C@@H](C(=O)N2CCC[C@H]2C(=O)N[C@@H](CC(C)C)C(=O)NCC(N)=O)NC(=O)[C@H](CC(N)=O)NC(=O)[C@H]([C@@H](C)O)NC1=O
- Activity [1]: 719 U mg-1
- Activity [2]: 1.8 U mg-1
- Activity [6]: 0.43 U mg-1
- Activity [3]: 543 U mg-1
- Activity [4]: 923 U mg-1
- Ratio [7]: 510

SMILES: CC[C@H](C)[C@@H]1NC(=O)[C@H](Cc2ccc(O)cc2)NC(=O)[C@@H](N)CSSC[C@@H](C(=O)N(C)[C@@H](C)C(=O)N[C@@H](CC(C)C)C(=O)NCC(N)=O)NC(=O)[C@H](CC(N)=O)NC(=O)[C@H](CCC(N)=O)NC1=O
- Activity [1]: 184 U mg-1
- Activity [2]: 0.12 U mg-1
- Activity [6]: <0.35 U mg-1
- Activity [3]: 402 U mg-1
- Activity [4]: 62 U mg-1
- Ratio [7]: 516

SMILES: CC[C@H](C)[C@@H]1NC(=O)[C@@H](Cc2ccc(O)cc2)NC(=O)[C@H](N)CSSC[C@@H](C(=O)N2CCC[C@@H]2C(=O)N[C@@H](CC(C)C)C(=O)NCC(N)=O)NC(=O)[C@H](CC(N)=O)NC(=O)[C@@H]([C@H](C)O)NC1=O
- Ratio [5]: 2150
